PG9 Ab binder: binds the HIV-1 gp120 antibody PG9; TR-FRET gp120-PG9 antibody binding; inhibition, % at 6.7 µM; actives 0.43% (n = 360,000); AID 624416; in the data active = inhibition above about 8.5%
PKA-R1A act: PKA-R1A complex activation; AID 504707; activation, % at 11.4 µM; actives 0.083% (n = 340,000); PKA-R1A dissociation, Cy5-IP20 fluorescence polarization; scaled: DMSO 0%, 113 µM cGMP 100%; P00514+P68181;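 active = percent activation above the mean of all tested compounds plus 3 SD, cut at about 19% in these data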;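 note: higher means more PKAc released from R1A so a rise in polarization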
NR2E3 ag-1: agonists of human NR2E3 nuclear receptor. Q9Y5X4. CHO-S Gal4-NCOR/VP16-NR2E3 two-hybrid, luciferase. inhibition of corepressor binding, % at 3.98 µM. actives 0.35% (n = 360,000). AID 602229;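 active = inhibition above the mean of all tested compounds plus 3 SD, cut at about 70% in these data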;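 note: 0% = DMSO with NR2E3 transfected cells and 100% = cells lacking NR2E3 construct; higher means lower luciferase signal from less NR2E3 corepressor binding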
Target sequence (Q9Y5X4 whole entry, looked up, the tested form may be a part): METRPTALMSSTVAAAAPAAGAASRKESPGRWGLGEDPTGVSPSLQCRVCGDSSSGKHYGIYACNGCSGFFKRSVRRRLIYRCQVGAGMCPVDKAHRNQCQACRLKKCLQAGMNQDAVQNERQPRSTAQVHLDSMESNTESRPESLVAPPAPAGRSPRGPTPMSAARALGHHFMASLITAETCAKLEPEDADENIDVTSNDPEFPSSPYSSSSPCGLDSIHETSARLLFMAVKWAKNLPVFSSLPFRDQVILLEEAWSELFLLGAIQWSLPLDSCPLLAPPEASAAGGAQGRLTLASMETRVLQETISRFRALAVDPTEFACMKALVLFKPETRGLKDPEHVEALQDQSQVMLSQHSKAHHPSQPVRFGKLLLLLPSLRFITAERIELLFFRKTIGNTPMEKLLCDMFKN
NR2E3 ag-2: agonists of human nuclear receptor NR2E3; Q9Y5X4; GST-NR2E3/biotin-RetCOR TR-FRET, 1536-well; AID 2300; inhibition of corepressor binding, % at 4.78 µM; actives 0.12% (n = 320,000);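 active = percent inhibition above the cutoff of mean plus 3 SD of all tested compounds, set per screening campaign, cut at about 20% in these data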;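 note: 0% = DMSO wells and 100% = biotin wells as full block of FRET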
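Test system: GST-NR2E3 and biotin-RetCOR proteins | Quantity: 1.35 nM GST-tagged NR2E3 final | Medium: Tris pH 7.5 | Also added: 7 nM biotin-RetCOR | Dosing: Compound at 4.8 µM, single dose | Timing: 5 h at 4 °C | Detection: Time-resolved FRET | Read-out basis: Percent inhibition | Benchmarks: Biotin wells as high control, 0.6% DMSO wells as low control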
NR1D1 modulator: modulators of human Rev-erb alpha DNA binding | P20393 | Rev-erbα–FITC-DNA binding, fluorescence polarization, 90 min | activity, % at 10 µM | actives 0.79% (n = 370,000);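 active = activity above about 14%, limit read from the data; passing the limit was not always enough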;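 note: 0% = DMSO wells with 35 nM protein and 100% = DMSO wells with 750 nM protein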
PKA-R2B act: activators of human PKA-R2B complex; PKA-R2B holoenzyme dissociation, Cy5-IP20 fluorescence polarization; R2B truncated from residue 108, S112A mutant; 0% DMSO only, 100% 113 µM cGMP; actives 0.079% (n = 340,000); P22694+P31323; activation, % at 11.4 µM;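 active = activation above a cutoff set at the mean over all compounds plus 3 SD, cut at about 18% in these data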;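 note: higher means more holoenzyme dissociation and a rise in polarization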
NR2E3 ag confirm: NR2E3 (human) agonism, confirmation. shares compounds with NR2E3 ag-2. cell-free NR2E3 corepressor release, TR-FRET, 5 h. activation (reported as inhibition), % at 3.98 µM. actives 39% (n = 360). AID 2379; in the data active = activation above about 20%
PPARg-NCOR2 ctr: counter-screen for NR2E3 agonists: human PPARgamma-NCOR2 interaction agonists | shares compounds with NR2E3 ag-2 | TR-FRET PPARg-NCOR2 coregulator interaction, biochemical | inhibition, % at 3.98 µM | actives 45% (n = 360); in the data active = inhibition above about 20%;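 note: 0% = DMSO vehicle and 100% = wells without protein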
PG9 binder conf: PG9 antibody binding, confirmed; actives 90% (n = 1,500); inhibition, % at 6.7 µM; AID 651571; TR-FRET PG9 antibody binding, biochemical; shares compounds with PG9 Ab binder; in the data active = inhibition above about 9%
PGV04 Ab binding: PGV04 control antibody binding, counter-screen | shares compounds with PG9 Ab binder | actives 95% (n = 1,500) | inhibition, % at 6.7 µM | TR-FRET PGV04 antibody-gp120 binding, biochemical; in the data active = inhibition above about 9.5%
PG9 bind DR: small molecules binding HIV-1 gp120 antibody PG9. shares compounds with PG9 Ab binder. TR-FRET PG9 antibody-gp120 binding inhibition. IC50, µM. 95 tested, under 10 active. AID 651848; in the data active = IC50 below about 10 µM
PGV04 DR counter: binds control antibody PGV04 in PG9 counter-screen; actives 20% (n = 95); IC50, µM; AID 651937; TR-FRET binding to control antibody PGV04; shares compounds with PG9 Ab binder
PG126 binding DR: PG126 binding, dose response counter-screen; TR-FRET binding to antibody PG126, counterscreen; shares compounds with PG9 Ab binder; IC50, µM; AID 651939; actives 20% (n = 95)
The depositor's hits bear a star; i = inactive; . = no result given. Hits are enriched below; roughly 1.6% of the tested compounds scored in any of these assays. Cut-off read from the data, not from the text of the source, unless noted: active = IC50 below about 9 µM; inactive = the rest.

SMILES | PG9 Ab binder | PKA-R1A act | NR2E3 ag-1 | NR2E3 ag-2 | NR1D1 modulator | PKA-R2B act | NR2E3 ag confirm | PPARg-NCOR2 ctr | PG9 binder conf | PGV04 Ab binding | others
COc1ccc(NC(=S)NNC(=O)CCn2cc([N+](=O)[O-])cn2)cc1 | -0.5 | -4.9 | -17.8 | 6.6 | 0.5 | 3.6 | . | . | . | .
CCCCOc1ccc(-c2c(C(=O)Nc3ccccc3)c(C)[nH]c(=S)c2C#N)cc1 | 60.3* | 10.3 | -8.6 | 93.8* | 2.8 | 9.6 | 84.2* | 71.3* | 5.4 | 6.3
O=C(Nc1nc(Cc2ccccc2)c(-c2ccccc2)n1Cc1ccccc1)c1ccccc1 | . | . | . | . | 0.9 | . | . | . | . | .
N#Cc1ccc(Cl)cc1NC(=O)COC(=O)c1ccc2c(c1)OCCO2 | 49.6* | -6.9 | 3.8 | 35.5* | 2.4 | -3.7 | 38.6* | 40.7* | 39.7* | 69.1*
CC(=O)c1sc2nc(SCC(=O)NCCc3ccccc3)[nH]c(=O)c2c1C | 36.3* | -1.9 | 9.8 | 31.7* | -3.4 | -1.2 | 13.3 | 19.8* | 37.1* | 42.2*
Cc1ccc(S(=O)(=O)NCC(=O)NCc2ccncc2)cc1 | -2.1 | -3.5 | -4.8 | -2.3 | 0.8 | -1.1 | . | . | . | .
Cc1ccc(-c2cc(C(=O)O)c3cc(Br)ccc3n2)o1 | 13.5* | -10.1 | -28.3 | 31.2* | -3.4 | -14.8 | 24.2* | 36.4* | 10.5* | 19.9*
S=c1nc(Cc2ccccc2)[nH]c2ccccc12 | 25.1* | -5.8 | -6.7 | 22.9* | 13.7 | -13.9 | -3.6 | 7.7 | 15.5* | 12.8* | PG9 bind DR=>67;PGV04 DR counter=i;PG126 binding DR=i
COc1ccc(C(=O)c2cccc(C(=O)c3ccc(OC)c(C)c3)c2)cc1C | -1.0 | 6.0 | 10.6 | . | -1.0 | 6.2 | . | . | . | .
N#CC(C#N)=C1NC(N)=C(C#N)C(c2ccccc2)=C1C#N | 21.8* | -9.7 | -42.2 | 47.7* | -5.1 | -1.7 | 44.8* | 40.4* | 21.3* | 25.8*
CC1CCCN(c2cccc3c2S(=O)(=O)N(Cc2cccc(F)c2)[C@@H](C)[C@H](c2ccccc2)O3)C1 (some centres not stated) | -0.1 | . | . | . | 0.3 | . | . | . | . | .
CCN(CC)CCCNC(=O)c1cc2cc(Cl)ccc2nc1N | -0.2 | . | . | . | -4.9 | . | . | . | . | .
O=[N+]([O-])c1cnccc1Nc1cccc(F)c1 | 0.1 | 10.7 | -26.8 | 0.9 | -6.3 | -1.6 | . | . | . | .
COC(=O)c1sc(NC(=S)NNC(=O)c2c(Br)c(C)nn2C)c(C(=O)OC)c1C | 18.5* | -3.1 | -2.1 | 62.4* | 1.6 | -7.1 | 9.1 | 5.4 | 6.5 | 10.0*
Cc1cc(C)c(Cn2c(=O)n(CCCC(=O)NCc3ccco3)c(=O)c3sccc32)c(C)c1 | 18.5* | 2.4 | 7.8 | 26.9* | 15.5 | -2.8 | 3.6 | -4.6 | 21.3* | 25.5*
COC(=O)CSc1nc(N)c(C#N)c(-c2ccc(O)cc2)c1C#N | -1.5 | -2.4 | -46.1 | -1.6 | -5.5 | -7.4 | . | . | . | .
COC(=O)[C@]12C[C@H](CC(=O)NCc3cccc(C(F)(F)F)c3)C(=O)N(Cc3cccc4ccccc34)C1=C[C@H](C(C)(C)C)O[C@@H]2C | . | . | . | . | 0.6 | . | . | . | . | .
O=C(Nc1nc2c(Br)cccc2s1)c1ccc2c(c1)OCCO2 | . | . | . | . | -2.0 | . | . | . | . | .
N#Cc1c(-c2ccco2)nc(SCc2ccc(F)cc2)[nH]c1=O | 32.6* | -5.6 | 26.9 | 40.1* | -3.7 | -9.2 | 10.3 | 58.9* | 32.8* | 37.0*
CC(=O)c1sccc1NC(=O)c1ccccc1C(=O)O | 36.2* | -2.8 | -30.3 | 34.1* | 3.0 | -1.5 | 23.0* | 18.1 | 38.7* | 47.3*
COc1ccc(-n2c(=S)[nH]c3c(oc4ccccc43)c2=O)cc1 | 25.9* | 4.6 | -34.8 | 52.9* | -0.3 | 8.2 | 38.7* | 37.6* | 13.3* | 11.7* | PG9 bind DR=>67.1;PGV04 DR counter=i;PG126 binding DR=i
Cc1ccc(-c2c3c([nH]c(=S)c2C#N)CCCC3)o1 | 16.1* | 7.7 | -7.5 | 48.6* | -10.6 | 3.4 | 82.3* | 75.0* | 8.7* | 7.8 | PG9 bind DR=>67;PGV04 DR counter=>67;PG126 binding DR=>67
O=C(Nc1ccc2c(c1)Cc1ccccc1-2)NC1CCCCN(Cc2cccc(Cl)c2)C1=O (configuration not stated) | . | . | . | . | 1.7 | . | . | . | . | .
CCn1c2ccccc2c2cc(NC(=O)COC(=O)c3cccc(F)c3)ccc21 | . | . | . | . | -0.3 | . | . | . | . | .
COc1cc(-c2coc3c(C(=O)NCc4ccc(N(C)C)cc4)cccc23)ccc1O | -0.7 | . | -111.3 | . | -1.1 | . | . | . | . | .
CS(=O)(=O)c1ccc2nc(NC(=O)c3cccc(Cl)c3)sc2c1 | -1.4 | -0.5 | -35.7 | 1.2 | 0.4 | -4.3 | . | . | . | .
O=c1oc2cc(O)c(Cl)cc2c2ccccc12 | 66.5* | 5.3 | -11.1 | 51.6* | -2.2 | -0.8 | 45.8* | 47.8* | 62.1* | 81.6*
CC(=O)[C@H]1CCC2C3CC=C4C[C@@H](OC(=O)CCC(=O)O)CC[C@]4(C)C3CC[C@@]21C (some centres not stated) | . | . | . | . | -3.2 | . | . | . | . | .
Cc1nc2ccc(Br)cc2c(-c2ccccc2)c1C(=O)O | 55.5* | -1.1 | 0.9 | 46.5* | 6.4 | -4.9 | 58.6* | 54.0* | 64.6* | 76.6*
Cc1ccc([C@H](C)NC(=O)C2=C(N)N(S(=O)(=O)c3ccc(C)cc3)C(C(=O)c3ccccc3)C2c2ccccc2Cl)cc1 (some centres not stated) | . | . | . | . | -2.1 | . | . | . | . | .

Bioassay records (PubChem)
